Assay outcomes from PubChem.
An excerpt weighted towards active compounds, which were near 2.9% of everything screened.
CHO-K1 Ca PAM: counter-screen for M1 PAMs: effect in parental CHO-K1 cells | ATP EC20, Fluo-8 calcium fluorescence; 0% at ATP EC20, 100% at ATP max | activation, % at 3 µM | 360,000 compounds, 0.02% hits | AID 602247;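 active means activation above the run cutoff, the mean activation of all test compounds plus 3 SD, cut at about 40% in these data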;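 further: peak over basal fluorescence ratio in a 140 s read after ATP addition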
OX1R antag-1: blocks the human orexin 1 receptor; inhibition, % at 5 µM; 330,000 compounds, 0.43% hits; CHO/OX1R cells, Fluo-8 calcium fluorescence, orexin A; O43613;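 active means inhibition above its plate's threshold, mean inhibition of all tested compounds on the plate plus 3 SD, cut at about 37% in these data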;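 further: 0% = orexin A challenge wells and 100% = SB-334867-A antagonist wells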
Target sequence (O43613 whole entry, looked up): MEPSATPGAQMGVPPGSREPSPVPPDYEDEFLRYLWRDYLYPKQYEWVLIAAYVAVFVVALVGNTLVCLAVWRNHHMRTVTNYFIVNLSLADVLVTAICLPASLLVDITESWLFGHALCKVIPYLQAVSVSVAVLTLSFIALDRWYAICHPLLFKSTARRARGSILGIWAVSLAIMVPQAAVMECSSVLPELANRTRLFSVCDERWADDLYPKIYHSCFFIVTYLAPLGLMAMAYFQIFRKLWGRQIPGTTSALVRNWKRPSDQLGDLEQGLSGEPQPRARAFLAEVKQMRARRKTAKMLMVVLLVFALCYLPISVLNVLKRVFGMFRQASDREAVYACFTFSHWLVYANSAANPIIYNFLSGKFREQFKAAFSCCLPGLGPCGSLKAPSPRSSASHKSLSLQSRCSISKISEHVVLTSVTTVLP
CHO parental Ca: counter-screen: ATP calcium response change in parental CHO cells | parental CHO-K1, ATP-induced calcium, Fluo-8 fluorescence | inhibition, % at 5.6 µM | 330,000 compounds, 0.63% hits;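 active means inhibition above that plate's mean sample inhibition plus 3 SD, cut at about 26% in these data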;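 further: 0% = ATP-challenged DMSO wells and 100% = DMSO wells without ATP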
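Assay system – parental CHO cells · Reagent – ATP stimulus · Detection – intracellular calcium via Fluo-8 no-wash fluorescent dye · Evaluation – percent inhibition of ATP-evoked calcium rise, normalized to controls · Controls – ATP wells versus no-ATP DMSO wells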
M1 ag parental: M1 agonist counterscreen hit in parental CHO-K1 cells. Fluo-8 calcium fluorescence; scaled to maximal ATP response, vehicle zero. activation, % at 3 µM. 360,000 compounds, 0.48% hits. AID 602248; in the data active means activation above about 15%;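 further: untransfected CHO-K1 host cells lacking M1 receptor as counterscreen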
OX1R antag-2: antagonists of human orexin 1 receptor (OX1R); OX1R-expressing cells, FRET antagonist read-out; O43613; 330,000 compounds, 1.8% hits; inhibition, % at 6.6 µM; in the data active means inhibition mostly above about 38%, no sharp cut-off; inactive means mostly below about 40%;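 further: 0% = agonist challenge alone and 100% = reference antagonist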
CHO-K1 Ca antag: M1 antagonist counterscreen hit in parental CHO-K1 cells; AID 602250; 360,000 compounds, 0.6% hits; ATP-induced calcium, Fluo-8 fluorescence; inhibition, % at 3 µM;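 active means inhibition above a per-plate cutoff, the plate's mean sample inhibition plus 3 SD, cut at about 24% in these data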;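 further: 0% = DMSO plus EC80 ATP and 100% = DMSO alone without ATP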
Numbers without * were called inactive.

N#CC(c1ccccc1)C(CC(=O)c1ccccc1)c1ccccc1 (stereo not drawn) was read as CHO-K1 Ca PAM -4, M1 ag parental 1 and CHO-K1 Ca antag -14.
O=C(NCc1ccco1)c1ccc2c(c1)S(=O)(=O)c1ccccc1C2=O was read as CHO-K1 Ca PAM 1, OX1R antag-1 -25, CHO parental Ca -11, M1 ag parental 1, OX1R antag-2 49 and CHO-K1 Ca antag -8.
Screening COc1cccc(NC(=S)NC2CC(C)(C)NC(C)(C)C2)c1 returned CHO-K1 Ca PAM -11, OX1R antag-1 -17, CHO parental Ca -8, M1 ag parental 0, OX1R antag-2 13 and CHO-K1 Ca antag 26*.
`Cc1ccc(S(=O)(=O)CCC(=O)NCCN2C(=O)S/C(=C\c3ccccc3)C2=O)cc1` gave CHO-K1 Ca PAM 0, OX1R antag-1 -10, CHO parental Ca -23, M1 ag parental 19*, OX1R antag-2 37 and CHO-K1 Ca antag 13.
Screening O=S(=O)(NCc1ccc2c(c1)OCO2)c1ccc2c(c1)oc1ccccc12 returned CHO-K1 Ca PAM 11, OX1R antag-1 19, CHO parental Ca -9, M1 ag parental 7, OX1R antag-2 44* and CHO-K1 Ca antag -11.
For CCCCNc1c(-c2ccc(OC)c(Sc3ccc(OC)cc3)c2)nc2ccccn12 the results were CHO-K1 Ca PAM 2, OX1R antag-1 41, CHO parental Ca 45*, M1 ag parental 7, OX1R antag-2 48 and CHO-K1 Ca antag -8.
For O=C(CSc1nnnn1-c1ccccc1)Nc1ccc(Cl)cn1 the results were CHO-K1 Ca PAM 12, OX1R antag-1 0, CHO parental Ca 44*, M1 ag parental 2, OX1R antag-2 11 and CHO-K1 Ca antag 0.
For CCCCN(C(=O)CCn1c(=O)oc2ccccc21)c1ccccc1 the results were CHO-K1 Ca PAM -8, OX1R antag-1 -25, CHO parental Ca 8, M1 ag parental 1, OX1R antag-2 9 and CHO-K1 Ca antag -4.
For CCOC(=O)/C(C#N)=C1/C=C(C)NC(c2ccccc2O)=N1 the results were CHO-K1 Ca PAM -1, OX1R antag-1 25, CHO parental Ca -3, M1 ag parental 5, OX1R antag-2 40* and CHO-K1 Ca antag -9.
For COc1ccc(NS(=O)(=O)c2ccc(S(=O)(=O)N3CCCC3)cc2)cc1 the results were CHO-K1 Ca PAM -3, OX1R antag-1 14, CHO parental Ca 40*, M1 ag parental 3, OX1R antag-2 17 and CHO-K1 Ca antag 4.
Screening CC[C@@H](Nc1ncnc2c1oc1ccccc12)C(=O)O returned CHO-K1 Ca PAM 15, OX1R antag-1 -3, CHO parental Ca 99*, M1 ag parental 0, OX1R antag-2 8 and CHO-K1 Ca antag -12.
Screening Cn1cccc1/C=C1\CC(C(C)(C)C)C/C(=C\c2cccn2C)C1=O (stereo not drawn) returned CHO-K1 Ca PAM -9, OX1R antag-1 6, CHO parental Ca 5, M1 ag parental 0, OX1R antag-2 11 and CHO-K1 Ca antag 24*.
For O=S(=O)(c1ccc2nc(N3CCN(c4ccccc4F)CC3)ccc2c1)N1CCCCC1 the results were CHO-K1 Ca PAM -6, OX1R antag-1 -4, CHO parental Ca 0, M1 ag parental 2, OX1R antag-2 8 and CHO-K1 Ca antag 25*.
For O=C(Cc1ccccc1)NCC(=O)N/N=C/c1ccc([N+](=O)[O-])s1 the results were CHO-K1 Ca PAM 10, OX1R antag-1 -17, CHO parental Ca -1, M1 ag parental 1, OX1R antag-2 52* and CHO-K1 Ca antag -11.
`O=C(NCCCN1CCCC1)c1ccc2c(c1)N(Cc1ccccc1)CCS2` gave CHO-K1 Ca PAM -7, OX1R antag-1 -20, CHO parental Ca -14, M1 ag parental 0, OX1R antag-2 26 and CHO-K1 Ca antag -1.
For N#CC1=C(N)OC2=C(C(=O)CCC2)C1c1ccc2c(c1)OCO2 (stereo not drawn) the results were CHO-K1 Ca PAM 13, OX1R antag-1 -8, CHO parental Ca -5, M1 ag parental 0, OX1R antag-2 5 and CHO-K1 Ca antag 2.
For O=CNCCCc1nc2ccccc2n1Cc1ccccc1 the results were CHO-K1 Ca PAM -7, OX1R antag-1 -12, CHO parental Ca -2, M1 ag parental 0, OX1R antag-2 2 and CHO-K1 Ca antag 36*.
`CCOc1cc(CNCCO)cc(Br)c1OCc1ccccc1` gave CHO-K1 Ca PAM 9, OX1R antag-1 8, CHO parental Ca -7, M1 ag parental 3, OX1R antag-2 15 and CHO-K1 Ca antag 10.
Screening COc1ccc(/C=C2\CCc3c2nc2ccccc2c3C(=O)O)cc1OC returned CHO-K1 Ca PAM -2, OX1R antag-1 0, CHO parental Ca 7, M1 ag parental 3, OX1R antag-2 75* and CHO-K1 Ca antag -5.
Screening O=S(CC(O)c1ccccc1)c1ccccc1 (stereo not drawn) returned CHO-K1 Ca PAM -1, M1 ag parental 2 and CHO-K1 Ca antag -3.
O=C(O)/C=C/C(=O)Nc1ccc(C(=O)c2ccccc2)cc1 was read as CHO-K1 Ca PAM -12, OX1R antag-1 9, CHO parental Ca 0, M1 ag parental 0, OX1R antag-2 1 and CHO-K1 Ca antag -4.
For CCc1ccc(OCC(=O)NNC(=O)c2cc3ccccc3o2)cc1 the results were CHO-K1 Ca PAM 19, OX1R antag-1 -1, CHO parental Ca 53*, M1 ag parental 2, OX1R antag-2 9 and CHO-K1 Ca antag -10.
Screening CCC(C)(C)NC(=O)C(C(C)C)N(CC1CCCO1)C(=O)CNS(=O)(=O)c1ccccc1 (stereo not drawn) returned CHO-K1 Ca PAM 14, OX1R antag-1 -22, CHO parental Ca -25, M1 ag parental 2, OX1R antag-2 30 and CHO-K1 Ca antag -22.
`CC1CCCC(C)N1C(=O)COC(=O)CNC(=O)c1sc2ccccc2c1Cl` (stereo not drawn) gave CHO-K1 Ca PAM -16, OX1R antag-1 -11, CHO parental Ca 5, M1 ag parental 19*, OX1R antag-2 13 and CHO-K1 Ca antag 18.
`O=C(NN=C1CCCCCCC1)c1ccccn1` gave CHO-K1 Ca PAM 6, OX1R antag-1 -16, CHO parental Ca -4, M1 ag parental 8, OX1R antag-2 3 and CHO-K1 Ca antag 4.
`COc1ccc(-n2c(SCC(=O)Nc3cc(C)on3)nc3c([nH]c4ccccc43)c2=O)cc1OC` gave CHO-K1 Ca PAM 8, OX1R antag-1 -21, CHO parental Ca -17, M1 ag parental 0, OX1R antag-2 9 and CHO-K1 Ca antag -7.
`CCOC(=O)c1ccc(NC(=O)c2c(N)n(Cc3ccccc3)c(=O)[nH]c2=O)cc1` gave CHO-K1 Ca PAM 19, OX1R antag-1 -1, CHO parental Ca 0, M1 ag parental 0, OX1R antag-2 14 and CHO-K1 Ca antag -12.
`CCCCCCc1cc2cc(C(N)=O)c(=N)oc2cc1O` gave OX1R antag-1 -22, CHO parental Ca -7 and OX1R antag-2 55*.
